Compounds with a hit are over-represented: about 5.8% of the library has one in this group of screens.
WT yeast gro inh = growth inhibition of WT yeast, mitochondrial fusion screen. mitochondrial fusion phenotypic screen, WT strain. inhibition, % at 10 µM. 190,000 tested, 2.1% active; in the data active means inhibition above about 58%; tested in S. cerevisiae
p47phox inh = blocks human p47phox regulatory protein of NADPH oxidases. P14598. 220,000 tested, 0.53% active. AID 1274. p47phox/p22phox peptide binding, fluorescence polarization, 2 h. inhibition, % at 24.7 µM;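 active means inhibition above about 30%, limit read from the data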;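 further: 0% = p47phox with labelled peptide and 100% = labelled peptide alone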
Target sequence (P14598 whole entry, looked up): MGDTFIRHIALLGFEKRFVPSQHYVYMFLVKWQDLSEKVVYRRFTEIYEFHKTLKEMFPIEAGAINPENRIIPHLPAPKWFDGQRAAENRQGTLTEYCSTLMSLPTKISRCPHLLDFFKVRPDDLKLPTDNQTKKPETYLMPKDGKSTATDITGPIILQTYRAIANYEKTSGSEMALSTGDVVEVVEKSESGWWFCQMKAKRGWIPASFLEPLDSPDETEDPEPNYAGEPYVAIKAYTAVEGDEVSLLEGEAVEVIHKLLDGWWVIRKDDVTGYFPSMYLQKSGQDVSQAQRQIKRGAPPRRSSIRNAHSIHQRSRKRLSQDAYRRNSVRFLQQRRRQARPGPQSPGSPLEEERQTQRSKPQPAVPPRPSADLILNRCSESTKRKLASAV
RBBP9 inhibitor = blocks human serine hydrolase RBBP9. recombinant RBBP9, FP-Rh probe fluorescence polarization. inhibition, % at 7.94 µM. 220,000 tested, 0.2% active. AID 1515;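 active means inhibition above the campaign mean of all tested compounds plus 3 SD, cut at about 14% in these data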;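 further: plate controls were DMSO wells with RBBP9 for no effect and wells lacking RBBP9 protein for full effect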
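Test system: recombinant human RBBP9. Quantity: 2.5 µM RBBP9 dispensing solution, before mixing. Detection: FP readout at 525/598 nm. Reagent: Serine-hydrolase probe FP-Rh, 375 nM pre-mixing. Measure: % inhibition. Control set: DMSO-treated enzyme wells and wells lacking RBBP9. Buffer or medium: Tris-NaCl-Pluronic buffer, pH 8.0. Times: preincubation 30 min plus labeling 45 min at 25 °C.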
ROMK primary = modulates human ROMK potassium channel activity | P48048 | Tet-inducible ROMK, thallium flux fluorescence; actives lie on both sides | B-score at 10 µM | 130,000 tested, 2% active | AID 1918;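 active means signal ratio slope over the read window, or its plate-corrected B-score, at least 3 SD from the plate mean, either direction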;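 further: B-score of the F/F0 ratio slope over 7 to 12 s after thallium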
KCC2 mod = modulators of human KCC2 chloride dependent transport. KCC2 cells, thallium flux FluoZin-2 fluorescence. 190,000 tested, 2.2% active. B-score of Tl+ flux slope (higher = more flux/activation; lower = inhibition) at 10 µM. AID 1456. Q9H2X9;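 active means thallium flux slope and its plate-corrected score both differing from the plate sample mean at a set confidence after two filtering rounds, in either direction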;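 further: slope of fluorescence scaled to starting intensity during 10 to 20 s after thallium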
14-3-3 Bad PPI = disrupts binding of bovine 14-3-3 zeta to phospho-Bad peptide; P63103; TR-FRET 14-3-3zeta/Dy647-pBad peptide displacement, 1 h; inhibition, % at 21.7 µM; 220,000 tested, 0.71% active; AID 781;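 active means inhibition above about 70%, limit read from the data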;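 further: 0% = full 14-3-3 plus peptide FRET controls and 100% = background without 14-3-3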
Target sequence (P63103 whole entry, looked up): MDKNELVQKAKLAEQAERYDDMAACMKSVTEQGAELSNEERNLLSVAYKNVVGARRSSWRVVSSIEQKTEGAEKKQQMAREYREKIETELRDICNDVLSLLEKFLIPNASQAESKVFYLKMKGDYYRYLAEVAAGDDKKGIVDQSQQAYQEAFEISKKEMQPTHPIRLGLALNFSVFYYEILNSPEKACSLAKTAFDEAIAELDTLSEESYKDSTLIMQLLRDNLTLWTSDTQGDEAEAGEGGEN
KCC2 secondary = KCC2 (human) modulation, secondary assay. shares compounds with KCC2 mod. normalised thallium flux (F/F0 slope) at 10 µM. 3,700 tested, 15% active. HEK293-KCC2, thallium flux, FluoZin2 fluorescence; stronger effect = higher value. AID 1713;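 active means thallium flux slope above the same plate's solvent-only control mean plus 3 SD; inconclusive means the two replicate wells disagree; inactive means no significant difference from solvent-only control wells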
KCC2 bumet counter = bumetanide-insensitive thallium flux in KCC2 cells with ouabain, counter-screen; shares compounds with KCC2 mod; HEK293-KCC2 + bumetanide/ouabain, thallium flux FluoZin2; stronger effect = higher value; normalized thallium flux at 10 µM; 3,700 tested, 49% active; AID 1714;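 active means thallium entry rate above the same plate's blocked-transporter control wells by more than 3 SD; inconclusive means the two repeat wells disagree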;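 further: raw slope of fluorescence over initial fluorescence between 10 and 20 s after thallium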
KCC2 secondary2 = KCC2 (human) modulation, second secondary assay. AID 1715. normalized thallium flux at 10 µM. shares compounds with KCC2 mod. 3,700 tested, 23% active. HEK293-KCC2, thallium flux FluoZin2 fluorescence; actives lie on both sides; F/F0 rise rate, 10–20 s post-thallium;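 active means thallium flux slope more than 3 SD above or below the plate's solvent-only control mean, mostly below; inconclusive means the two repeat wells disagreed; inactive means no significant shift from solvent-only controls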;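 further: raw slope with 0.1% DMSO as baseline and bumetanide as block control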
HEK counter1 = acts in parental HEK cells, KCC2 counter-screen. shares compounds with KCC2 mod. HEK293 parental cells, thallium flux FluoZin2, ouabain; baseline-ratio fluorescence slope, 10–20 s after thallium. thallium flux rate (normalised fluorescence) at 10 µM. 3,700 tested, 46% active. AID 1716;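 active means thallium flux rate significantly above the same plate's solvent-only control wells, beyond their mean plus 3 SD; inconclusive means the two replicate wells gave conflicting results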
KCC2 retest ouab = KCC2 (human) modulation, ouabain retest; shares compounds with KCC2 mod; HEK293-KCC2, thallium flux FluoZin2 fluorescence; bidirectional: low = inhibitor, high = activator; raw Tl+ flux slope (below DMSO = inhibition, above = activation) at 10 µM; 3,700 tested, 48% active;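 active means thallium flux slope beyond 3 SD from same-plate DMSO control mean in most replicates, usually higher, sometimes lower; inconclusive means repeat tests gave conflicting results; inactive means no significant difference from controls in most replicates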;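 further: slope of initial-normalized fluorescence between seconds 10 and 20 after thallium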
HEK293 Tl flux2 = parental HEK flux effect, counter-screen 2; shares compounds with KCC2 mod; 3,700 tested, 33% active; HEK293 parental, thallium flux FluoZin-2 fluorescence slope; thallium flux slope at 10 µM; AID 1718;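 active means thallium flux slope above the same plate's solvent-control mean plus 3 SD in both duplicate wells; inconclusive means duplicate wells that disagreed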;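 further: run without ouabain in cells lacking the KCC2 cotransporter; slope of fluorescence scaled to its starting value between 10 and 20 s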
* hit, by the source's call; ? = inconclusive; nt = not tested or not shown.

SMILES	WT yeast gro inh	p47phox inh	RBBP9 inhibitor	ROMK primary	KCC2 mod	14-3-3 Bad PPI	KCC2 secondary	KCC2 bumet counter	KCC2 secondary2	HEK counter1	KCC2 retest ouab	HEK293 Tl flux2
CCOc1cc(/C=C2\N=C(SC)SC2=O)cc([N+](=O)[O-])c1OC(C)=O	14	1	-1	0.02	nt	8	?	0.0056*	?	0.007	0.018	0.0099
O=C(NCCCn1ncc2ccccc21)c1cc(COc2c(F)cccc2F)on1	26	-2	-3	0.24	-5.9*	-11	0.016	?	0.022*	0.0068	0.012*	0.0099
Cc1ccc(C(=O)CSc2nnc(-c3ccco3)n2Cc2ccccc2)cc1	-7	-9	-2	nt	-3.2*	6	0.0063	0.0036	0.031	?	0.013*	0.011
COc1ccc(CCn2c(O)cc3nn(-c4nc5ccccc5s4)c(=O)c-3c2C)cc1	nt	-153	8	nt	3.7*	-28	0.007	0.0077*	0.03	0.01*	0.021	?
COc1ccc(NS(=O)(=O)c2ccc(SC)cc2)cc1	11	-8	11	nt	nt	-4	nt	nt	nt	nt	nt	nt
S=c1[nH]nc(-c2ccccc2)n1/N=C/c1ccc(-c2ccccc2Cl)o1	58*	14	-6	1.3	6.8*	26	0.008	0.014*	?	0.02*	0.027*	0.018*
N/C(=N\c1nc2ccccc2o1)NC(=O)c1ccccc1Br	nt	-14	-4	nt	-0.18	3	nt	nt	nt	nt	nt	nt
CC1(C2CC(C(F)(F)F)n3nc(C(=O)O)cc3N2)CC1 (stereo not drawn)	-14	-7	-6	0.1	-0.17	-10	nt	nt	nt	nt	nt	nt
Cc1sc2ncnc(SCC#N)c2c1C	27	-27	-1	nt	4.5*	26	0.0061	0.016*	0.032	0.0099*	?	?
N#Cc1c(NC(=O)c2ccccc2)sc2c1CCC2	9	-28	-6	0.17	nt	-20	0.0066	0.0041	0.028	0.0075	0.018	0.01
CSCCC(NS(=O)(=O)c1c(Cl)cccc1Cl)C(=O)O (stereo not drawn)	-9	-4	-3	-0.16	0.15	-9	nt	nt	nt	nt	nt	nt
S=C(NCCc1ccccc1)Nc1ccc(Br)cc1	44	-14	-5	nt	-1.2	-4	nt	nt	nt	nt	nt	nt
COc1ccc(OCc2cc(C(=O)O)c(C)o2)cc1	nt	-16	-7	nt	0.15	31	nt	nt	nt	nt	nt	nt
CC(C)Cc1[nH]c(=O)c(C#N)c2c1CCCC2	18	2	-1	0.3	-0.5	8	0.016	0.0045	0.027	?	0.017	0.01
Cc1c(NC(=S)N2CCN(c3ccc(F)cc3)CC2)c(=O)n(-c2ccccc2)n1C	-9	-15	-6	-0.32	-0.95	-4	nt	nt	nt	nt	nt	nt
CCC1Oc2ccc(C)cc2N(CC(=O)NCCC2=CCCCC2)C1=O (stereo not drawn)	7	6	-6	nt	-2.8	6	nt	nt	nt	nt	nt	nt
Cc1ccc2nc(SC(C)C(=O)Nc3cccc([N+](=O)[O-])c3)[nH]c2c1 (stereo not drawn)	21	-15	-5	nt	-0.72	-10	nt	nt	nt	nt	nt	nt
CN(C)/C=C/C1=C([N+](=O)[O-])C(c2cccc([N+](=O)[O-])c2)NC(=O)N1 (stereo not drawn)	nt	-9	2	nt	0.5	1	nt	nt	nt	nt	nt	nt
Cc1ccc(S(=O)(=O)n2nc(-c3ccco3)nc2N)cc1	-13	-8	4	0.65	1.2	0	nt	nt	nt	nt	nt	nt
COCC(=O)OCC(=O)Nc1ccc(Cl)cc1[N+](=O)[O-]	-7	18	-2	0.16	0.2	1	nt	nt	nt	nt	nt	nt
CCCn1ncc(CN2CCN(Cc3ccsc3)C(CCO)C2)c1C (stereo not drawn)	-6	1	-12	-1.6	nt	1	nt	nt	nt	nt	nt	nt
O=C1CC(c2cc([N+](=O)[O-])ccc2Cl)c2c(ccc3ccccc23)N1 (stereo not drawn)	5	-18	-1	nt	0.53	-5	nt	nt	nt	nt	nt	nt
CC(=O)c1cccc(NC(=O)Nc2ccc(C(=O)N3CCCC3)cc2)c1	4	8	-6	nt	7.4*	0	?	0.0038	0.027	0.0064	0.016	0.0094
O=C(CSc1nc2cc(Cl)ccc2s1)c1ccco1	3	-191	-12	nt	13*	-17	0.025*	0.036*	0.043*	0.03*	0.036*	0.033*
O=C(NC(=S)Nc1ccc2oc(=O)ccc2c1)c1cc2ccccc2o1	nt	-6	-2	nt	35*	12	0.016*	0.049*	0.034	0.037*	?	0.017*
SMILES	WT yeast gro inh	p47phox inh	RBBP9 inhibitor	ROMK primary	KCC2 mod	14-3-3 Bad PPI	KCC2 secondary	KCC2 bumet counter	KCC2 secondary2	HEK counter1	KCC2 retest ouab	HEK293 Tl flux2
Oc1ccc(C=Nc2ccc(N3CCOCC3)cc2)c(O)c1	0	-3	5	nt	-3.1	-5	nt	nt	nt	nt	nt	nt
CCCCN(CC)S(=O)(=O)c1ccc(C(=O)Nc2nnc(-c3cccs3)o2)cc1	12	-6	0	0.55	23*	-1	0.016*	0.075*	0.029	0.036*	0.05*	0.011*
C=CCn1c(O)c(N=NC(=O)C(O)c2ccccc2)c2ccccc21 (stereo not drawn)	nt	0	-2	nt	0.02	-1	nt	nt	nt	nt	nt	nt
CC12CCC(C(=O)Nc3nc4ccc(Br)cc4s3)(OC1=O)C2(C)C (stereo not drawn)	66*	-7	-6	0.17	9.7*	9	0.0052	0.04*	?	0.017*	0.035*	0.022*
C/C(O)=C(/C#N)c1nc2ccccc2[nH]1	-4	-17	-3	nt	-0.83	-11	nt	nt	nt	nt	nt	nt
O=C(CN1C(=O)NC2(CCCCCC2)C1=O)N1CCC(Cc2ccccc2)CC1	-6	-15	-10	-1.6	-4.9*	1	0.0081	0.025*	?	0.012*	0.017*	0.01
CCOCCCNC(=O)c1ccccc1Br	-8	0	-10	nt	0.37	5	nt	nt	nt	nt	nt	nt
N#CC1=C(N)NC(SCC(=O)c2ccccc2)=C(C#N)C12CCCC2	-11	-24	-5	-0.96	-1.6	-2	nt	nt	nt	nt	nt	nt
CCc1c(C)[nH]c2ccccc2c1=O	-6	-12	-13	0.35	7.6*	19	0.0069	?	0.027	0.0077	0.019	0.01
